According to EPA's CvTdb concentration-time database:
“And” between values parts separate entries of the source, which are not always exact repeats. Identical values can stand only once.

Key:
rat [1] = assay: concentration in blood after dosing; conditions: duration: 4 hr, male
rat [2] = assay: concentration in blood after dosing; negative times count back from the end of exposure; conditions: inhalation
human [3] = assay: concentration in Capillary Blood after dosing; conditions: dosed: toluene, 200 mg/m^3, inhalation, duration: 2 hr, male
Method in brief: (§1)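 A PubMed search, classifier screening and manual review identified published in vivo toxicokinetic studies, which together with two structured collections supplied concentration-versus-time and amount-versus-time points. Points were mostly digitised from plot screenshots with WebPlotDigitizer, otherwise copied from tables. Dose, route, subject details and medium were hand-curated from each paper, and sampling and analytical methods are those of the sources, often unreported.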

rat [4] = assay: concentration in blood after dosing; conditions: dosed: toluene, 3000 ppm, dermal, duration: 4 hr, male, F344
human [5] = assay: concentration in blood after dosing; conditions: dosed: toluene, 100 ppm, dermal, duration: 30 min, person
Method in brief: as §1

rat [6] = assay: concentration in blood after dosing; conditions: dosed: toluene, 3000 ppm, dermal, duration: 4 hr, male, F344; remark: listed apart in the source
rat [7] = assay: concentration in blood after dosing; conditions: dosed: toluene, 3000 ppm, dermal, duration: 4 hr, male, F344; remark: listed apart in the source
rat [8] = assay: concentration in blood after dosing; conditions: dosed: toluene, 3000 ppm, dermal, duration: 4 hr, male, F344; remark: listed apart in the source
rat [9] = assay: concentration in blood after dosing; conditions: dosed: toluene, 3000 ppm, dermal, duration: 4 hr, male, F344; remark: listed apart in the source

c1ccoc1 [furan]
rat [1], dosed: furan, inhalation, Fischer-344
Conditions	concentration in blood
0.1053 h, 52 ppm	111 ng/mL
0.1054 h, 52 ppm	93 ng/mL
0.1745 h, 107 ppm	142 ng/mL
0.3024 h, 107 ppm	101 ng/mL
0.3025 h, 107 ppm	88.4 ng/mL
0.5398 h, 208 ppm	98.4 ng/mL
0.54 h, 208 ppm	82.3 ng/mL
0.7855 h, 208 ppm	47 ng/mL
0.7856 h, 208 ppm	41.2 ng/mL
0.7857 h, 208 ppm	35.7 ng/mL
130 s, 107 ppm	387 ng/mL and 348 ng/mL
131 s, 107 ppm	309 ng/mL
132 s, 208 ppm	945 ng/mL
133 s, 208 ppm	772 ng/mL and 654 ng/mL

CC(C)O [isopropanol]
rat [2], dosed: isopropanol, duration: 360 min
Conditions	concentration in blood [ng/mL]
0.3018 h, 476 ppm	26000
0.31 h, 4960 ppm	738000
0.5307 h, 476 ppm	18300
0.5409 h, 4960 ppm	647000
1.039 h, 476 ppm	12200
1.102 h, 4960 ppm	552000
1.98 h, 476 ppm	6110
2.098 h, 4960 ppm	367000
3.047 h, 476 ppm	6110
3.117 h, 4960 ppm	240000
5.995 h, 476 ppm	1530
6.019 h, 4960 ppm	67200
12.07 h, 4960 ppm	12200
98 s, 4960 ppm	871000

concentration in blood [ng/mL], rat [2], dosed: isopropanol, duration: 360 min, during exposure
Conditions	-195 s	-5.546 h	-5.517 h	-5.06 h	-4.913 h	-3.002 h	-2.938 h
476 ppm	32100	–	7640	12200	–	21400	–
4960 ppm	–	141000	–	–	241000	–	544000

Cc1ccccc1 [toluene]
Conditions	concentration in Capillary Blood [nM]	concentration in blood
human [3], 0.1631 h	5870	–
human [3], 0.2703 h	6730	–
human [3], 0.5028 h	8250	–
human [3], 0.7659 h	9110	–
human [3], 1.003 h	9630	–
human [3], 1.104 h	9000	–
human [3], 1.493 h	10300	–
human [3], 1.737 h	10300	–
human [3], 1.969 h	10400	–
human [3], 2.075 h	4980	–
human [3], 2.15 h	4310	–
human [3], 2.236 h	4010	–
human [3], 2.514 h	3210	–
human [3], 3.028 h	1540	–
human [3], 3.361 h	1330	–
human [3], 3.69 h	1220	–
human [3], 4.023 h	1050	–
human [3], 4.349 h	959	–
human [3], 4.444 h	711	–
human [3], 4.673 h	867	–
human [3], 5.349 h	763	–
human [3], 5.678 h	671	–
human [3], 5.993 h	632	–
human [3], 334 s	4060	–
human [5], 0.2477 h	–	510 nM
human [5], 0.499 h	–	1720 nM
human [5], 0.7454 h	–	1620 nM
human [5], 0.9948 h	–	1210 nM
human [5], 1.5 h	–	941 nM
human [5], 2.49 h	–	655 nM
human [5], 3.495 h	–	453 nM
rat [4], 0.5 h	–	2160 ng/mL
rat [4], 1 h	–	3520 ng/mL
rat [4], 2 h	–	5470 ng/mL
rat [4], 3 h	–	4800 ng/mL
rat [4], 4 h	–	7390 ng/mL
rat [6], 0.5 h	–	1230 ng/mL
rat [6], 1 h	–	2720 ng/mL
rat [6], 2 h	–	4560 ng/mL
rat [6], 3 h	–	5160 ng/mL
rat [6], 4 h	–	5840 ng/mL
rat [7], 0.5 h	–	1830 ng/mL
rat [7], 1 h	–	3670 ng/mL
rat [7], 2 h	–	5070 ng/mL
rat [7], 3 h	–	5760 ng/mL
rat [7], 4 h	–	7030 ng/mL
rat [8], 0.5 h	–	2910 ng/mL
rat [8], 1 h	–	5540 ng/mL
rat [8], 2 h	–	6830 ng/mL
rat [8], 3 h	–	8230 ng/mL
rat [8], 4 h	–	8240 ng/mL
rat [9], 0.5 h	–	4120 ng/mL
rat [9], 1 h	–	1330 ng/mL
rat [9], 2 h	–	8440 ng/mL
rat [9], 3 h	–	10100 ng/mL
rat [9], 4 h	–	12100 ng/mL

rat [2], dosed: toluene, 100 ppm, duration: 2 hr, male, Wistar
Conditions	concentration in blood [nM]
0.996 h	2600
2.004 h	1520

rat [2], dosed: toluene, 100 ppm, duration: 2 hr, male, Wistar, during exposure
Conditions	concentration in blood [nM]
-20 s	8210
-1.759 h	5580
-1.503 h	6410
-1.005 h	6950
-0.5053 h	9060

rat [1], dosed: toluene, 3000 ppm, dermal, F344
Conditions	concentration in blood [ng/mL]
0.5 h	4530
1 h	5230
2 h	5470
3 h	6610
4 h	6640
